Test results: ChEMBL document CHEMBL3785068, “Synthesis and biological evaluation of novel 6,7-dihydro-5H-cyclopenta[d]pyrimidine and 5,6,7,8-tetrahydroquinazoline derivatives as sigma-1 (σ1) receptor antagonists for the treatment of pain” (Bioorg Med Chem Lett, 2016)

What was measured:
[1] = target: Sigma non-opioid intracellular receptor 1 (Cavia porcellus, UniProt Q60492); test: Displacement of [3H]-(+)-pentazocine from sigma1 receptor in guinea pig brain membrane after 180 mins by liquid scintillation counter; format: cell membranes
[2] = test system: Mus musculus; test: Antinociceptive activity in Kun Ming mouse assessed as inhibition of formalin-induced pain response during phase 2 measured as licking and biting time at 80 mg/kg, ip preincubated with compound for 15 mins followed by formalin injection measured after 15 to 45 mins; format: functional
Method in brief: (§1)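 Formalin injected intraplantar into the mouse hind paw. Licking/biting time scored in phase I (0–5 min) and phase II (15–45 min) after 80 mg/kg test dose. At least ten animals per group; mean ± SEM; two-way ANOVA with Newman-Keuls test against vehicle and formalin-alone groups.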

[3] = test system: Mus musculus; test: Antinociceptive activity in Kun Ming mouse assessed as inhibition of formalin-induced pain response during phase 1 measured as licking and biting time at 80 mg/kg, ip preincubated with compound for 15 mins followed by formalin injection measured up to 5 mins; format: functional; method in brief: as §1

Sigma non-opioid intracellular receptor 1, sequence (Q60492 whole entry): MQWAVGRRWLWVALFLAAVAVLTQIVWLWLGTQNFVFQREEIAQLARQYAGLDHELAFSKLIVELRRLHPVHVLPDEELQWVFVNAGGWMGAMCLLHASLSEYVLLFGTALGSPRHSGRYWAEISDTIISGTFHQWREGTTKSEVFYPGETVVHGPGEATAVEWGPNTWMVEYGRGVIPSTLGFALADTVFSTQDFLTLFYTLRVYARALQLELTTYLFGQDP

| Compound | Ki [1] [nM] | Time [2] [s] | Time [3] [s] |
| --- | --- | --- | --- |
| CC1CCN(CCCOc2nc(-c3ccc(Cl)cc3)nc3c2CCC3)CC1 | 21.1 | – | – |
| Cc1cc(OCCN2CCOCC2)nn1-c1ccc2ccccc2c1 | – | 55.4 | 16.8 |
| CN(C)CCCOc1nc(-c2ccccc2)nc2c1CCCC2 | 138 | – | – |
